Results reported in ChEMBL document CHEMBL4052682, “Exploitation of Conformational Dynamics in Imparting Selective Inhibition for Related Matrix Metalloproteinases” (ACS Med Chem Lett, 2017).
pKi: −log10 of the molar value. The source made the active and inactive calls. The rule behind the calls is not given here.

Key:
Neutrophil collagenase [1] = target: T1, Neutrophil collagenase (Homo sapiens, UniProt P22894); test: (§1) Inhibition of human recombinant MMP-8 catalytic domain (99 to 269 residues) expressed in Escherichia coli using fluorogenic Mca-KPLGL-Dpa-AR-NH2 as substrate at 10 uM by fluorescence spectrophotometric analysis relative to control; settings: 10 µM
Collagenase 3 [2] = target: T2, Collagenase 3 (Homo sapiens, UniProt P45452); test: Inhibition of human recombinant MMP-13 catalytic domain (104 to 274 residues) expressed in Escherichia coli using fluorogenic Mca-KPLGL-Dpa-AR-NH2 as substrate at 10 uM by fluorescence spectrophotometric analysis relative to control
Method in brief: (§2)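 Single-concentration screen: compounds were incubated at 10 μM with each MMP and its substrate, and percent inhibition was measured.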

Neutrophil collagenase [3] = target: T1, Neutrophil collagenase; test: Inhibition of human recombinant MMP-8 catalytic domain (99 to 269 residues) expressed in Escherichia coli using fluorogenic Mca-KPLGL-Dpa-AR-NH2 as substrate by fluorescence spectrophotometric analysis
Method in brief: (§3)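 Ki was determined only for compounds giving more than 50% inhibition in the 10 μM enzyme–substrate screen.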

[4] = target: T3, Matrilysin (Homo sapiens) (UniProt P09237); test: Inhibition of human recombinant active MMP-7 expressed in Escherichia coli using fluorogenic MOCAc-Pro-Leu-Gly-Leu-A2pr(Dnp)-Ala-Arg-NH2 as substrate at 10 uM by fluorescence spectrophotometric analysis; method in brief: as §2
T3 sequence (whole entry): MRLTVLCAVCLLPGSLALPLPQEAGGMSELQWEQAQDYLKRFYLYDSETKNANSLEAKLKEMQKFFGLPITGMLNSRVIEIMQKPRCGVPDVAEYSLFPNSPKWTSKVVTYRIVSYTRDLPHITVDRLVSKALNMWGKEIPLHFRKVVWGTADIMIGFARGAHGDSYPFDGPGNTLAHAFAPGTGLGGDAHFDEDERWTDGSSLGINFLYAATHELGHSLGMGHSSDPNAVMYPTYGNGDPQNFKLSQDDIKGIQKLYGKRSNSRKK

[5] = target: Matrix metalloproteinase-9 (Homo sapiens) (UniProt P14780); test: Inhibition of human recombinant MMP-9 catalytic domain (107 to 449 residues) expressed in Escherichia coli using fluorogenic MOCAc-Pro-Leu-Gly-Leu-A2pr(Dnp)-Ala-Arg-NH2 as substrate at 10 uM by fluorescence spectrophotometric analysis; method in brief: as §2
[6] = target: Stromelysin-1 (Homo sapiens) (UniProt P08254); test: Inhibition of human recombinant MMP-3 catalytic domain expressed in Escherichia coli using fluorogenic MOCAc-Arg-Pro-Lys-Pro-Val-Glu-Nva-Trp-Arg-Lys(Dnp)-NH2 as substrate at 10 uM by fluorescence spectrophotometric analysis; method in brief: as §2
Collagenase 3 [7] = target: T2, Collagenase 3; test: Inhibition of human recombinant MMP-13 catalytic domain (104 to 274 residues) expressed in Escherichia coli using fluorogenic Mca-KPLGL-Dpa-AR-NH2 as substrate by fluorescence spectrophotometric analysis; method in brief: as §3
[8] = target: Matrix metalloproteinase-14 (Homo sapiens) (UniProt P50281); test: Inhibition of human recombinant MMP-14 catalytic domain (89 to 265 residues) expressed in Escherichia coli using fluorogenic MOCAc-Pro-Leu-Gly-Leu-A2pr(Dnp)-Ala-Arg-NH2 as substrate at 10 uM by fluorescence spectrophotometric analysis; method in brief: as §2
[9] = target: MMP-8 (neutrophil collagenase) (Homo sapiens, UniProt P22894); test: as §1; settings: probe Mca-KPLGL-Dpa-AR-NH2 (fluorogenic)
[10] = target: 72 kDa type IV collagenase (Homo sapiens) (UniProt P08253); test: Inhibition of human recombinant full length active MMP-2 expressed in mouse cells using fluorogenic MOCAc-Pro-Leu-Gly-Leu-A2pr(Dnp)-Ala-Arg-NH2 as substrate at 10 uM by fluorescence spectrophotometric analysis; format: biochemical; method in brief: as §2
[11] = target: Matrix metalloproteinase-14 (Homo sapiens) (UniProt P50281); test: Inhibition of human recombinant MMP-14 catalytic domain ([…]) using fluorogenic MOCAc-Pro-Leu-Gly-Leu-A2pr(Dnp)-Ala-Arg-NH2 as substrate at 10 uM by fluorescence spectrophotometric analysis relative to control; method in brief: as §2
[12] = target: T4, Interstitial collagenase (Homo sapiens) (UniProt P03956); test: Inhibition of human recombinant MMP-1 catalytic domain (100 to 268 residues) expressed in Escherichia coli using fluorogenic Mca-KPLGL-Dpa-AR-NH2 as substrate at 10 uM by fluorescence spectrophotometric analysis; method in brief: as §2
T4 sequence (whole entry): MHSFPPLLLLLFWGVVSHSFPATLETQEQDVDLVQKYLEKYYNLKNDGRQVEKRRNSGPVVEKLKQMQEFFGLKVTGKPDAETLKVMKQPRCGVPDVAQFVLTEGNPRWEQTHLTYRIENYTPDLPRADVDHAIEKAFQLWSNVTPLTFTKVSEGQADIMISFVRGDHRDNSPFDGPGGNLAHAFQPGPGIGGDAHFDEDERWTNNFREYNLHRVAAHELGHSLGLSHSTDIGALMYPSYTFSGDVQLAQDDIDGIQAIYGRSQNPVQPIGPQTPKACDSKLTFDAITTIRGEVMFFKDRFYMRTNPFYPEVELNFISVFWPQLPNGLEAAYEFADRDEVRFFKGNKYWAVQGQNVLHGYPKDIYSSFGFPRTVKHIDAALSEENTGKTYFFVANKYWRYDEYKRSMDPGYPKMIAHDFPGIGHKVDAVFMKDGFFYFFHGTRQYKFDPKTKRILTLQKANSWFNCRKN

[13] = AUC (0 to infinity) in CD-1 mouse at 10 mg/kg, po by UPLC analysis; format: ADME, organism-based; design: dose 10 mg/kg, time infinity, route oral; settings: in vivo
[14] = Cmax in CD-1 mouse at 10 mg/kg, po after 6 hrs by UPLC analysis; format: ADME, organism-based; design: dose 10 mg/kg, route oral; settings: in vivo
Method in brief: (§4)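 Mouse pharmacokinetics after a single 10 mg/kg oral dose. Three mice were sampled per time point, out to 48 h, and plasma concentration–time curves were built. Cmax and its time, elimination half-life and AUC0-∞ were derived. Absolute oral bioavailability came from the oral AUC relative to the intravenous (1 mg/kg) AUC, after dose adjustment.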

[15] = Elimination half life in CD-1 mouse at 10 mg/kg, po by UPLC analysis; format: ADME, organism-based; settings: in vivo, read-out: beta t1/2 (converted); method in brief: as §4
[16] = Plasma concentration in CD-1 mouse at 1 mg/kg, iv administered as single dose after 2 mins by UPLC analysis; format: ADME, organism-based
Method in brief: (§5)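 Mouse pharmacokinetics after a single 1 mg/kg intravenous dose. Three mice were sampled per time point and plasma concentration–time curves were built. Plasma levels were read at 2 min and at 24 h. AUC0-∞, clearance (also expressed as a percentage of hepatic blood flow), volume of distribution and elimination half-life were derived from the curves.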

Mus musculus [17] = test: Clearance in CD-1 mouse at 1 mg/kg, iv administered as single dose by UPLC analysis relative to hepatic blood flow; format: ADME, organism-based; settings: in vivo; method in brief: as §5
Mus musculus [18] = test: Time at which plasma concentration stays above human recombinant MMP-13 Ki level in CD-1 mouse at 1 mg/kg, iv administered as single dose by UPLC analysis
[19] = Clearance in CD-1 mouse at 1 mg/kg, iv administered as single dose by UPLC analysis; format: ADME, organism-based; settings: in vivo; method in brief: as §5
[20] = Elimination half life in CD-1 mouse at 1 mg/kg, iv administered as single dose by UPLC analysis; format: ADME, organism-based; settings: in vivo, read-out: beta t1/2 (converted); method in brief: as §5
[21] = Plasma concentration in CD-1 mouse at 10 mg/kg, po after 48 hrs by UPLC analysis; settings: in vivo
[22] = Oral bioavailability in CD-1 mouse at 10 mg/kg by UPLC analysis; format: ADME, organism-based; settings: in vivo; method in brief: as §4
[23] = Volume of distribution in CD-1 mouse at 1 mg/kg, iv administered as single dose by UPLC analysis; format: ADME, organism-based; settings: in vivo; method in brief: as §5
[24] = AUC (0 to infinity) in CD-1 mouse at 1 mg/kg, iv administered as single dose by UPLC analysis; format: ADME, organism-based; design: dose 1 mg/kg, time infinity, route intravenous; settings: in vivo; method in brief: as §5
[25] = Plasma concentration in CD-1 mouse at 1 mg/kg, iv administered as single dose after 24 hrs by UPLC analysis; format: ADME, organism-based; method in brief: as §5
[26] = target: Matrix metalloproteinase-14 (Homo sapiens) (UniProt P50281); test: Inhibition of human recombinant MMP-14 catalytic domain ([…]) using fluorogenic MOCAc-Pro-Leu-Gly-Leu-A2pr(Dnp)-Ala-Arg-NH2 as substrate at 50 uM by fluorescence spectrophotometric analysis relative to control

Chain of MMP-8 (neutrophil collagenase) (P22894 whole entry): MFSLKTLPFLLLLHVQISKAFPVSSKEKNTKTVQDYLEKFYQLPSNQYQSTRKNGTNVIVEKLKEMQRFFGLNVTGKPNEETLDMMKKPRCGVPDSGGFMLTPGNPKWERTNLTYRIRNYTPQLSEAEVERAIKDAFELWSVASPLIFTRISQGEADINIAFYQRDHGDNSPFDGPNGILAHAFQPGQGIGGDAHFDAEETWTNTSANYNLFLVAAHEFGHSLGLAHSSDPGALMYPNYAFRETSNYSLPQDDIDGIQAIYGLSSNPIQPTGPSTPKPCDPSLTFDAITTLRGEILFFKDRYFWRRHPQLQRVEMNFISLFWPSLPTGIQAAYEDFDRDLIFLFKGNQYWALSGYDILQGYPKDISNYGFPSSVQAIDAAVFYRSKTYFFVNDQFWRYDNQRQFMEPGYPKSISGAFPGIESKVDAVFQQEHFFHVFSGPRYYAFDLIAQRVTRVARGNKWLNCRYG
T1 sequence (P22894 whole entry, the tested form may be a part): as the sequence (P22894 whole entry) above
Chain of 72 kDa type IV collagenase (Homo sapiens) (P08253 110-660 limits assumed): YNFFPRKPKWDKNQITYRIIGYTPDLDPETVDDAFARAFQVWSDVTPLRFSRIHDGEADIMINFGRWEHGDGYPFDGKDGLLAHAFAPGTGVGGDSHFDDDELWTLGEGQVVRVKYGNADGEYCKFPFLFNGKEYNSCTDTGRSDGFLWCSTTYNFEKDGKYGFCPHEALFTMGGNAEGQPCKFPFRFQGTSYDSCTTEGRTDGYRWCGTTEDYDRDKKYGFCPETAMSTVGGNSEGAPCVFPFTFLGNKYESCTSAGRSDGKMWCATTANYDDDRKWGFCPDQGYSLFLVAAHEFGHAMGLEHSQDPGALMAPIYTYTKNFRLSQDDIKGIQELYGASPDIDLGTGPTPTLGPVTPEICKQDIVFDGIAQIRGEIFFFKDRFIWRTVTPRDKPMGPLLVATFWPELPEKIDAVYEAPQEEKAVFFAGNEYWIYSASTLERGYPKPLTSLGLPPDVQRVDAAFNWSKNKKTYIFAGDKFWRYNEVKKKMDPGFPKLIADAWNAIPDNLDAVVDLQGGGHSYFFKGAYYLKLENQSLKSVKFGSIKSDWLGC
Chain of Matrix metalloproteinase-9 (Homo sapiens) (P14780 whole entry, the tested form may be a part): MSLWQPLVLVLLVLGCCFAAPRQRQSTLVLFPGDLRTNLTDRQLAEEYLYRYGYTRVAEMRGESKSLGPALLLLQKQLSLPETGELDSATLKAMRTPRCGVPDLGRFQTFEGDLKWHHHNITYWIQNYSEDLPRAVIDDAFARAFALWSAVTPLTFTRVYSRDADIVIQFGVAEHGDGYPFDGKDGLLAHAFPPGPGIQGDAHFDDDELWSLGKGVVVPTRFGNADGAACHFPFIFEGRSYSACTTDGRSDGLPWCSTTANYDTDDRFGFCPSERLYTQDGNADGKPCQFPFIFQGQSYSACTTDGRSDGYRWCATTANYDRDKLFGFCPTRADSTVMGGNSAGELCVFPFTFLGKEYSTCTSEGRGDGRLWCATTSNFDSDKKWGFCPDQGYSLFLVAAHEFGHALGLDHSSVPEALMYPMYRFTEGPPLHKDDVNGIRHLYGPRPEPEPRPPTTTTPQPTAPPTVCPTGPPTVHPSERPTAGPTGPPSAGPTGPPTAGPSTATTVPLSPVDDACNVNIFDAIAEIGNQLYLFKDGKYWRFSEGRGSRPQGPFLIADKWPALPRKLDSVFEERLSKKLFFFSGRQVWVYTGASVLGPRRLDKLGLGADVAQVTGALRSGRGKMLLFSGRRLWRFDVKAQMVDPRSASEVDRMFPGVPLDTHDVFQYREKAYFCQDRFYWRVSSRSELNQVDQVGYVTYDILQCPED
Chain of Stromelysin-1 (Homo sapiens) (P08254 100-477 limits assumed): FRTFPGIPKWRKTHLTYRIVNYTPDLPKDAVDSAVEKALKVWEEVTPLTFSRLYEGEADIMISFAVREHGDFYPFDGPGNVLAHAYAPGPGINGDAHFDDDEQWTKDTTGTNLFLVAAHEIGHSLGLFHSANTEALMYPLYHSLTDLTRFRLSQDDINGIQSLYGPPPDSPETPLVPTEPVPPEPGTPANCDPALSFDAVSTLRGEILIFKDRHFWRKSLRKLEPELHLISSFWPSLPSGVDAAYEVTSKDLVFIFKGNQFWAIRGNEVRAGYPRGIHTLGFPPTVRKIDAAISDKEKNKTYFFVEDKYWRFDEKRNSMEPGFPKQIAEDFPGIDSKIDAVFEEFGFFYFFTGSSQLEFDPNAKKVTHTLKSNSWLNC

O=C1COc2ccc(CNC(=O)c3cc(-c4ccccc4)n[nH]3)cc2N1
inhibition (INH) (Neutrophil collagenase [1]): Not Active | inhibition (Collagenase 3 [2]): Active

O=C1COc2ccc(CNC(=O)c3nc4scc(C5CCCCC5)c4c(=O)[nH]3)cc2N1
pKi (Neutrophil collagenase [3]): 7.72 | inhibition [4]: inactive | inhibition [5]: inactive | inhibition [6]: inactive | pKi (Collagenase 3 [7]): 9.33 | inhibition [8]: inactive | inhibition at 10 µM [9]: > 50% | inhibition (Collagenase 3 [2]): > 50% | inhibition [10]: inactive | inhibition [11]: 14% | inhibition [12]: inactive

O=C1COc2ccc(CNC(=O)c3cc(-c4ccsc4)n[nH]3)cc2N1
inhibition (INH) (Neutrophil collagenase [1]): Not Active | inhibition (Collagenase 3 [2]): Active

O=C1COc2ccc(CNC(=O)c3cc(-c4cccc5ccccc45)n[nH]3)cc2N1
inhibition (INH) (Neutrophil collagenase [1]): Not Active | inhibition (Collagenase 3 [2]): Active

O=C1COc2ccc(CNC(=O)c3nc4sc5c(c4c(=O)[nH]3)CCCCCC5)cc2N1
pKi (Neutrophil collagenase [3]): 9.15 | inhibition [4]: inactive | inhibition [5]: inactive | inhibition [6]: inactive | pKi (Collagenase 3 [7]): 9.23 | inhibition [8]: inactive | inhibition at 10 µM [9]: > 50% | inhibition (Collagenase 3 [2]): > 50% | inhibition [10]: inactive | inhibition [11]: 14% | inhibition [12]: inactive

O=C1COc2ccc(CNC(=O)c3nc4scc(-c5ccc(C(F)(F)F)cc5)c4c(=O)[nH]3)cc2N1
pKi (Neutrophil collagenase [3]): 5.07 | AUC(0-inf) [13]: 6.92 µM·h | Cmax [14]: 400 nM | inhibition [4]: inactive | half-life [15]: 17.5 h | concentration at 2 min [16]: 4400 nM | CL (Mus musculus [17]): 3% | inhibition [5]: inactive | Time (Mus musculus [18]): 24 h | clearance [19]: 2.2 mL/min/kg | half-life [20]: 5.3 h | inhibition [6]: inactive | pKi (Collagenase 3 [7]): 7.44 | inhibition [8]: inactive | inhibition at 10 µM [9]: > 50% | Plasma concentration at 48 h [21]: 42 nM | bioavailability [22]: 4.7% | Vd [23]: 1 L/kg | inhibition (Collagenase 3 [2]): > 50% | AUC(0-inf) [24]: 14.8 µM·h | concentration at 24 h [25]: 62 nM | inhibition [10]: inactive | inhibition [11]: 1% | inhibition [12]: inactive

O=C1COc2ccc(CNC(=O)c3nc4scc(CCc5ccccc5)c4c(=O)[nH]3)cc2N1
pKi (Neutrophil collagenase [3]): 5.19 | inhibition [4]: inactive | inhibition [5]: inactive | inhibition [6]: inactive | pKi (Collagenase 3 [7]): 6.72 | inhibition [8]: inactive | inhibition at 10 µM [9]: > 50% | inhibition (Collagenase 3 [2]): > 50% | inhibition [10]: inactive | inhibition [11]: 4% | inhibition [12]: inactive

O=C1COc2ccc(CNC(=O)c3nc4sc(C5CCCCC5)cc4c(=O)[nH]3)cc2N1
pKi (Neutrophil collagenase [3]): 8.48 | inhibition [4]: inactive | inhibition [5]: inactive | inhibition [6]: inactive | pKi (Collagenase 3 [7]): 7.61 | inhibition [8]: inactive | inhibition at 10 µM [9]: > 50% | inhibition [26]: 57% | inhibition (Collagenase 3 [2]): > 50% | inhibition [10]: inactive | inhibition [12]: inactive
